Data: ChEMBL document CHEMBL4689842, “EUbOPEN Chemogenomics Library wave 1” (2021)

System: Fibroblast
Test: Multiplex assay against human fibroblast
Type: toxicity, cell-based
Outline: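 Tubulin, mitochondrial-mass and membrane-permeability phenotypes are per cents of healthy-nucleus cells. Cells were gated by CellPathfinder machine learning into Hoechst high-intensity objects or normal cells, normal cells into healthy, pyknosed or fragmented nuclei, and pyknosed cells into mitotic or apoptotic. Before that, live cells stained at seeding with Hoechst33342, BioTracker Green Microtubule Cytoskeleton Dye, MitoTracker Red and Annexin V Alexa Fluor 680 were imaged on a CQ1 microscope at 37°C and 5% CO2 after compound addition.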

[1] = 12 h, 1 µM, compound concentration 1 uM, replicate 1
[2] = 12 h, 1 µM, compound concentration 1 uM, replicate 2
[3] = 12 h, 10 µM, compound concentration 10 uM, replicate 1
[4] = 12 h, 10 µM, compound concentration 10 uM, replicate 2
[5] = 24 h, 1 µM, compound concentration 1 uM, replicate 1
[6] = 24 h, 1 µM, compound concentration 1 uM, replicate 2
[7] = 24 h, 10 µM, compound concentration 10 uM, replicate 1
[8] = 24 h, 10 µM, compound concentration 10 uM, replicate 2
[9] = 48 h, 1 µM, compound concentration 1 uM, replicate 1
[10] = 48 h, 1 µM, compound concentration 1 uM, replicate 2
[11] = 48 h, 10 µM, compound concentration 10 uM, replicate 1
[12] = 48 h, 10 µM, compound concentration 10 uM, replicate 2

## Cn1cc(-c2[nH]c3cc(NC(=O)[C@H](N)C4CCCCC4)cc4c3c2C=NNC4=O)cn1
[1]
  Population Apoptotic (%): 76%
  Population Fragmented Nuclei (%): 27%
  Population Healthy Nuclei (%): 42%
  Population Hoechst High Intensity Objects (%): 8%
  Population Membrane Permeable-Phenotype (%): 18%
  Population Mitochondria Different-Phenotype (%): 13%
  Population Mitotic Cells (%): 23%
  Population Normal (%): 91%
  Population Pyknosed Nuclei (%): 30%
  Population Tubulin-Different-Phenotype (%): 28%
  Total Cell Count: 138
[2]
  Population Apoptotic (%): 33%
  Population Fragmented Nuclei (%): 13%
  Population Healthy Nuclei (%): 72%
  Population Hoechst High Intensity Objects (%): 3%
  Population Membrane Permeable-Phenotype (%): 4%
  Population Mitochondria Different-Phenotype (%): 7%
  Population Mitotic Cells (%): 66%
  Population Normal (%): 96%
  Population Pyknosed Nuclei (%): 13%
  Population Tubulin-Different-Phenotype (%): 12%
  Total Cell Count: 51
[3]
  Population Apoptotic (%): 69%
  Population Fragmented Nuclei (%): 48%
  Population Healthy Nuclei (%): 38%
  Population Hoechst High Intensity Objects (%): 20%
  Population Membrane Permeable-Phenotype (%): 20%
  Population Mitochondria Different-Phenotype (%): 4%
  Population Mitotic Cells (%): 30%
  Population Normal (%): 79%
  Population Pyknosed Nuclei (%): 13%
  Population Tubulin-Different-Phenotype (%): 43%
  Total Cell Count: 244
[4]
  Population Fragmented Nuclei (%): 37%
  Population Healthy Nuclei (%): 42%
  Population Hoechst High Intensity Objects (%): 9%
  Population Membrane Permeable-Phenotype (%): 21%
  Population Mitochondria Different-Phenotype (%): 53%
  Population Normal (%): 90%
  Population Pyknosed Nuclei (%): 19%
  Population Tubulin-Different-Phenotype (%): 57%
  Total Cell Count: 91
[5]
  Population Apoptotic (%): 58%
  Population Fragmented Nuclei (%): 27%
  Population Healthy Nuclei (%): 44%
  Population Hoechst High Intensity Objects (%): 12%
  Population Membrane Permeable-Phenotype (%): 20%
  Population Mitochondria Different-Phenotype (%): 3%
  Population Mitotic Cells (%): 41%
  Population Normal (%): 87%
  Population Pyknosed Nuclei (%): 28%
  Population Tubulin-Different-Phenotype (%): 26%
  Total Cell Count: 137
[6]
  Population Apoptotic (%): 43%
  Population Fragmented Nuclei (%): 13%
  Population Healthy Nuclei (%): 70%
  Population Hoechst High Intensity Objects (%): 3%
  Population Membrane Permeable-Phenotype (%): 9%
  Population Mitochondria Different-Phenotype (%): 6%
  Population Mitotic Cells (%): 56%
  Population Normal (%): 96%
  Population Pyknosed Nuclei (%): 15%
  Population Tubulin-Different-Phenotype (%): 15%
  Total Cell Count: 52
[7]
  Population Apoptotic (%): 62%
  Population Fragmented Nuclei (%): 54%
  Population Healthy Nuclei (%): 37%
  Population Hoechst High Intensity Objects (%): 23%
  Population Membrane Permeable-Phenotype (%): 20%
  Population Mitochondria Different-Phenotype (%): 1%
  Population Mitotic Cells (%): 37%
  Population Normal (%): 76%
  Population Pyknosed Nuclei (%): 8%
  Population Tubulin-Different-Phenotype (%): 52%
  Total Cell Count: 256
[8]
  Population Apoptotic (%): 86%
  Population Fragmented Nuclei (%): 34%
  Population Healthy Nuclei (%): 29%
  Population Hoechst High Intensity Objects (%): 16%
  Population Membrane Permeable-Phenotype (%): 44%
  Population Mitochondria Different-Phenotype (%): 61%
  Population Mitotic Cells (%): 13%
  Population Normal (%): 83%
  Population Pyknosed Nuclei (%): 36%
  Population Tubulin-Different-Phenotype (%): 55%
  Total Cell Count: 106
[9]
  Population Apoptotic (%): 43%
  Population Fragmented Nuclei (%): 30%
  Population Healthy Nuclei (%): 49%
  Population Hoechst High Intensity Objects (%): 14%
  Population Membrane Permeable-Phenotype (%): 26%
  Population Mitochondria Different-Phenotype (%): 3%
  Population Mitotic Cells (%): 56%
  Population Normal (%): 85%
  Population Pyknosed Nuclei (%): 20%
  Population Tubulin-Different-Phenotype (%): 26%
  Total Cell Count: 134
[10]
  Population Apoptotic (%): 0%
  Population Fragmented Nuclei (%): 47%
  Population Healthy Nuclei (%): 50%
  Population Hoechst High Intensity Objects (%): 15%
  Population Membrane Permeable-Phenotype (%): 20%
  Population Mitochondria Different-Phenotype (%): 2%
  Population Mitotic Cells (%): 100%
  Population Normal (%): 84%
  Population Pyknosed Nuclei (%): 2%
  Population Tubulin-Different-Phenotype (%): 38%
  Total Cell Count: 103
[11]
  Population Apoptotic (%): 77%
  Population Fragmented Nuclei (%): 52%
  Population Healthy Nuclei (%): 41%
  Population Hoechst High Intensity Objects (%): 39%
  Population Membrane Permeable-Phenotype (%): 14%
  Population Mitochondria Different-Phenotype (%): 3%
  Population Mitotic Cells (%): 22%
  Population Normal (%): 60%
  Population Pyknosed Nuclei (%): 5%
  Population Tubulin-Different-Phenotype (%): 36%
  Total Cell Count: 251
[12]
  Population Apoptotic (%): 50%
  Population Fragmented Nuclei (%): 62%
  Population Healthy Nuclei (%): 35%
  Population Hoechst High Intensity Objects (%): 32%
  Population Membrane Permeable-Phenotype (%): 11%
  Population Mitochondria Different-Phenotype (%): 2%
  Population Mitotic Cells (%): 50%
  Population Normal (%): 67%
  Population Pyknosed Nuclei (%): 1%
  Population Tubulin-Different-Phenotype (%): 53%
  Total Cell Count: 186
